Data reported in ChEMBL document CHEMBL2385070, “Selective inhibition of bacterial and human topoisomerases by N-arylacyl O-sulfonated aminoglycoside derivatives” (ACS Med Chem Lett, 2013).
Activity calls are given as the source filed them. The calls are words filed in the database; no cut-off is given here.

Columns and labels:
[1] = target: T1, DNA topoisomerase 1 (Homo sapiens) (UniProt P11387); test: Inhibition of human DNA topoisomerase 1 at 200 uM relative to control
T1 sequence (whole entry): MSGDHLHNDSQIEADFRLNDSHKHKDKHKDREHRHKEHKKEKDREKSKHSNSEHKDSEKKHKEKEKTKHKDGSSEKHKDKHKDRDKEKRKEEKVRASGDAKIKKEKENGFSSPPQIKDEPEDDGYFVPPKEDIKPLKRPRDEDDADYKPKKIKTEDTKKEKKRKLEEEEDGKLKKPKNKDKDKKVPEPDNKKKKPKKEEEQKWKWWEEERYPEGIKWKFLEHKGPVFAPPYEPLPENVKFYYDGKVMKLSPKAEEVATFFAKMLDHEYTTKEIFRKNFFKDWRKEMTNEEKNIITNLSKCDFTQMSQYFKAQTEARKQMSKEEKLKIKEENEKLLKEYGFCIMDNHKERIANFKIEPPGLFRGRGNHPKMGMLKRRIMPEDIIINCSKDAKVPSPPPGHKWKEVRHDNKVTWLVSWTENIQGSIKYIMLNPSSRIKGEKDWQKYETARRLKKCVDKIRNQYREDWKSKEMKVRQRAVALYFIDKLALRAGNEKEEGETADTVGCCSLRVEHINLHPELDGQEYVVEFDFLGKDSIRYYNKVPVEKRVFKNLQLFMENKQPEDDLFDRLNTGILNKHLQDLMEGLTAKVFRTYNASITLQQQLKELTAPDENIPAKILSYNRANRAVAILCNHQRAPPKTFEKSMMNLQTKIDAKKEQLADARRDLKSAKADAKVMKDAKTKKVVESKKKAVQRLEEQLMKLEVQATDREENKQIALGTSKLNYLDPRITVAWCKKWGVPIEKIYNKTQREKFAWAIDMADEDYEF

[2] = system: Escherichia coli; test: Inhibition of Escherichia coli DNA topoisomerase 4 at 200 uM relative to control
[3] = system: Escherichia coli; test: Inhibition of Escherichia coli DNA gyrase catalytic activity at 200 uM relative to control
Summary of the method: (§1)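 E. coli gyrase was incubated with relaxed DNA, either without compound or with compound at 200 μM; titrations also used 20, 50 and 100 μM. Gel lanes included a no-enzyme control and an enzyme-without-compound control, and supercoiling was scored from the lane pattern. In the summary table, + denotes greater than 95% inhibition.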

[4] = target: DNA topoisomerase 2-alpha (Homo sapiens) (UniProt P11388); test: Inhibition of human DNA topoisomerase 2 at 200 uM relative to control
Chain of DNA topoisomerase 2-alpha (Homo sapiens) (P11388 whole entry): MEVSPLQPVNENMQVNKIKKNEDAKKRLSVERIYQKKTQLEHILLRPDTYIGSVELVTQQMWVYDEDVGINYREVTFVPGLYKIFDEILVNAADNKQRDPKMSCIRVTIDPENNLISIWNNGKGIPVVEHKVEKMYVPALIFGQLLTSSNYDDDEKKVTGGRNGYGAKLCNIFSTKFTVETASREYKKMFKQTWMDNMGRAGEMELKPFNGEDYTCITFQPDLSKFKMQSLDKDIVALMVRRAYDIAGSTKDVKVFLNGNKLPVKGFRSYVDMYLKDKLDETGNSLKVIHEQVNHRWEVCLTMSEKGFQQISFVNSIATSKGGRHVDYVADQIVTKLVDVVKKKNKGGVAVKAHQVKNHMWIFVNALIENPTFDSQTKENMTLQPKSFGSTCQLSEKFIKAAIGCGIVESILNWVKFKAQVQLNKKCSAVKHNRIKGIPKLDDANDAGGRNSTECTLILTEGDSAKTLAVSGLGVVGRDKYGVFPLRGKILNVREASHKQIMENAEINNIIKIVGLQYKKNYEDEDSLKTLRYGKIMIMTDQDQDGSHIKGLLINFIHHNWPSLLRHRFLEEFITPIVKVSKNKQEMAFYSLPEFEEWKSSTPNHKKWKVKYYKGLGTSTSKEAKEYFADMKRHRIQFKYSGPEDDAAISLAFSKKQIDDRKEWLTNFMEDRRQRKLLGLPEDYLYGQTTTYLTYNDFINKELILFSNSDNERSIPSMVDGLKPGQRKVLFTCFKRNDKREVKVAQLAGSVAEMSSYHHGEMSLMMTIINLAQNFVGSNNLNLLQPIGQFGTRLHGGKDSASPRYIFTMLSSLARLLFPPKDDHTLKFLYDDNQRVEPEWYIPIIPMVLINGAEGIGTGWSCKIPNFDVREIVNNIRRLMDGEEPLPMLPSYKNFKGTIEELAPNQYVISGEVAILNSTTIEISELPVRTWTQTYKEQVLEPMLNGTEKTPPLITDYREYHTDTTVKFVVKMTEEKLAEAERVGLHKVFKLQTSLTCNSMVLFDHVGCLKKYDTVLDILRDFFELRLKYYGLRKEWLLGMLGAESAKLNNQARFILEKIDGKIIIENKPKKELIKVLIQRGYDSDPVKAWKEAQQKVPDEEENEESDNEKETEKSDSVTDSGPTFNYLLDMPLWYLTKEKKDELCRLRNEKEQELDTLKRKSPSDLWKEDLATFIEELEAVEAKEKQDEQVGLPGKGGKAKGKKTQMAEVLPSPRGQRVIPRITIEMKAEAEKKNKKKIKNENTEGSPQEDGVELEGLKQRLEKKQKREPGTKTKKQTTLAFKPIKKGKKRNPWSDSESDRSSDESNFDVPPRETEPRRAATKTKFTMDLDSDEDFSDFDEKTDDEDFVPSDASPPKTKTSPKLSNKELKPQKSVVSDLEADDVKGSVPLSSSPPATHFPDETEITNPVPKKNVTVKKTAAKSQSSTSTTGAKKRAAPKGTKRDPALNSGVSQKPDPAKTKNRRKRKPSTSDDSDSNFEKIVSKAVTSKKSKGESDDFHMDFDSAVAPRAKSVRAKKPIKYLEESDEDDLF

[5] = system: Escherichia coli; test: Inhibition of Escherichia coli DNA topoisomerase 4 assessed as blockade of ciprofloxacin-induced pBR322 DNA cleavage at 200 uM after 10 mins by agarose gel electrophoresis
Summary of the method: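 E. coli Topo IV was incubated with plasmid DNA and ciprofloxacin with or without compound. Ciprofloxacin traps the enzyme–DNA ternary complex, and nicked and linear DNA products were scored on the gel against the supercoiled substrate.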

[6] = system: Escherichia coli; test: Inhibition of Escherichia coli DNA gyrase-mediated supercoiling of relaxed I-DNA after 15 mins by agarose gel electrophoresis; summary of the method: as §1
[7] = system: Escherichia coli; test: Inhibition of Escherichia coli DNA topoisomerase 4-mediated relaxation of negatively supercoiled pBR322 DNA at 200 uM after 15 mins by agarose gel electrophoresis
[8] = system: Escherichia coli; test: Inhibition of Escherichia coli DNA topoisomerase 4-mediated decatenation of kinetoplast DNA at 200 uM after 15 mins by agarose gel electrophoresis

With O=C(NC[C@H]1O[C@H](O[C@H]2[C@H](O)[C@@H](O[C@H]3O[C@H](CO)[C@@H](O)[C@H](NC(=O)c4ccccc4)[C@H]3O)[C@H](NC(=O)c3ccccc3)C[C@@H]2NC(=O)c2ccccc2)[C@H](O)[C@@H](O)[C@@H]1O)c1ccccc1 the inhibition [1] was “inactive”, the inhibition [2] was “inactive” and the inhibition [3] was “inactive”. The inhibition [4] was “inactive”.

In the case of CN(C(=O)c1ccccc1)[C@@H]1[C@@H](O[C@H]2O[C@H](CO)[C@@H](NC(=O)c3ccccc3)[C@H](O)[C@H]2O)O[C@H]2C[C@@H](NC(=O)c3ccccc3)[C@@H](O[C@H]3[C@H](O)[C@@H](O)[C@H](NC(=O)c4ccccc4)C[C@@H]3NC(=O)c3ccccc3)O[C@@H]2[C@@H]1O, the inhibition [5] is reported as “Active”.

For O=C(NC[C@@H]1O[C@H](O[C@H]2[C@@H](O)[C@H](O[C@@H]3[C@@H](O)[C@H](NC(=O)OCc4ccccc4)C[C@H](NC(=O)OCc4ccccc4)[C@H]3O[C@H]3O[C@H](CNC(=O)OCc4ccccc4)[C@@H](O)[C@H](O)[C@H]3NC(=O)OCc3ccccc3)O[C@@H]2CO)[C@H](NC(=O)OCc2ccccc2)[C@@H](O)[C@@H]1O)OCc1ccccc1, the inhibition [1] was “inactive”, the inhibition [2] was “inactive” and the inhibition [3] was “inactive”. The inhibition [4] was “inactive”.

With O=C(Cc1ccccc1)NC[C@H]1O[C@H](O[C@H]2[C@H](O)[C@@H](O[C@H]3O[C@H](CO)[C@@H](O)[C@H](NC(=O)Cc4ccccc4)[C@H]3O)[C@H](NC(=O)Cc3ccccc3)C[C@@H]2NC(=O)Cc2ccccc2)[C@H](O)[C@@H](O)[C@@H]1O the inhibition [1] was “inactive”, the inhibition [2] was “inactive” and the inhibition [3] was “inactive”. The inhibition [4] was “inactive”.

For O=C(NC[C@@H]1O[C@H](O[C@H]2[C@@H](OS(=O)(=O)O)[C@H](O[C@@H]3[C@@H](OS(=O)(=O)O)[C@H](NC(=O)OCc4ccccc4)C[C@H](NC(=O)OCc4ccccc4)[C@H]3O[C@H]3O[C@H](CNC(=O)OCc4ccccc4)[C@@H](OS(=O)(=O)O)[C@H](OS(=O)(=O)O)[C@H]3NC(=O)OCc3ccccc3)O[C@@H]2COS(=O)(=O)O)[C@H](NC(=O)OCc2ccccc2)[C@@H](OS(=O)(=O)O)[C@@H]1OS(=O)(=O)O)OCc1ccccc1, the inhibition [6] was “Dose-dependent effect”, the inhibition [7] was “Active” and the inhibition [5] was “Active”. For the same compound, the inhibition [8] was “Active”.

CC(=O)NC[C@@H]1O[C@H](O[C@H]2[C@@H](O)[C@H](O[C@@H]3[C@@H](O)[C@H](NC(C)=O)C[C@H](NC(C)=O)[C@H]3O[C@H]3O[C@H](CNC(C)=O)[C@@H](O)[C@H](O)[C@H]3NC(C)=O)O[C@@H]2CO)[C@H](NC(C)=O)[C@@H](O)[C@@H]1O was tested, and the inhibition [1] was “inactive”, the inhibition [2] was “inactive” and the inhibition [3] was “inactive”. The inhibition [4] was “inactive”.

In the case of CN(C(=O)OCc1ccccc1)[C@@H]1[C@@H](O[C@H]2O[C@H](CO)[C@@H](NC(=O)OCc3ccccc3)[C@H](O)[C@H]2O)O[C@H]2C[C@@H](NC(=O)OCc3ccccc3)[C@@H](O[C@H]3[C@H](O)[C@@H](O)[C@H](NC(=O)OCc4ccccc4)C[C@@H]3NC(=O)OCc3ccccc3)O[C@@H]2[C@@H]1O, the inhibition [1] is reported as “inactive”, the inhibition [2] is reported as “inactive” and the inhibition [3] is reported as “inactive”. For the same compound, the inhibition [4] was “inactive”.

For O=C(NC[C@H]1O[C@H](O[C@H]2[C@H](O)[C@@H](O[C@H]3O[C@H](CO)[C@@H](O)[C@H](NC(=O)OCc4ccccc4)[C@H]3O)[C@H](NC(=O)OCc3ccccc3)C[C@@H]2NC(=O)OCc2ccccc2)[C@H](O)[C@@H](O)[C@@H]1O)OCc1ccccc1, the inhibition [1] was “inactive”, the inhibition [2] was “inactive” and the inhibition [3] was “inactive”. For the same compound, the inhibition [4] was “inactive”.

In the case of O=C(Cc1ccccc1)NC[C@@H]1O[C@H](O[C@H]2[C@@H](O)[C@H](O[C@@H]3[C@@H](O)[C@H](NC(=O)Cc4ccccc4)C[C@H](NC(=O)Cc4ccccc4)[C@H]3O[C@H]3O[C@H](CNC(=O)Cc4ccccc4)[C@@H](O)[C@H](O)[C@H]3NC(=O)Cc3ccccc3)O[C@@H]2CO)[C@H](NC(=O)Cc2ccccc2)[C@@H](O)[C@@H]1O, the inhibition [1] is reported as “inactive”, the inhibition [2] is reported as “inactive” and the inhibition [3] is reported as “inactive”. The inhibition [4] was “inactive”.
